By Km is commonly meant the concentration of substrate that gives half-maximal velocity. One may read the IC50 as the concentration that gives 50% inhibition. The term Ki denotes the equilibrium dissociation constant of an inhibitor or competing ligand from its target. A higher Ki goes with weaker binding.

The record followed here is article PMC2818544 (Bioorganic & medicinal chemistry, 2009).

Data set [1] addresses RmlC and RmlD (Mycobacterium tuberculosis, UniProt P9WH09). It is filed as biochemical. The following applies: read-out: Km of NADPH; cofactor; TDP-KDX at 200 μM.
Data set [2] in a line: Cytotoxicity, CellTiter-Glo luminescence. The note with it: human, human aortic endothelial (HAE) cells. It is filed as cell-based. (In general: ATP-based viability assays read luminescence as a measure of living cells.)
Data set [3] addresses T1, RmlC (Mycobacterium tuberculosis, UniProt P9WH11). In words: 96-well RmlC/RmlD coupled assay, NADPH absorbance at 340 nm. It is filed as biochemical.
Data set [4] concerns the target T1, RmlC. Description: Mode of inhibition: TDP-KDX Km. The data set is classed as biochemical.
Data set [5] deals with T1, RmlC. Description: Time dependence of the onset of inhibition. It is filed as biochemical. The note with it: pre-incubation 0, 1, 2 or 3 hr. An outline of the steps: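 Test compound came from a 16-point 2-fold serial dilution (2.5 mM top stock) and was diluted in water. It was pre-incubated 0–3 hr with 2x RmlC, RmlD and NADPH in 83.5 mM MOPS. TDP-KDX was then added and NADPH fluorescence followed over 90 min. IC50 came from a 4-parameter logistic fit of percent activity.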

For data set [6], the target named is T1, RmlC. In words: Reversibility of inhibition. The data set is classed as biochemical. The following applies: 10 times IC50 pre-incubated 0 or 0.5 hr with 100x RmlC, diluted 100-fold. In short, it runs like this: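 Test compound incubated 0 or 0.5 hr at 25°C with concentrated RmlC in buffer, then diluted 100-fold. RmlD, TDP-KDX and NADPH were added, and activity was followed as the decrease in NADPH fluorescence (340/460 nm) over 200 min. Controls had no compound, or compound added only after dilution.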

The subject of data set [7] is RmlC and RmlD. It is filed as biochemical, Mycobacterium tuberculosis. The following applies: read-out: IC50 of the known inhibitor TDP.

T1 sequence (P9WH11 whole entry, looked up): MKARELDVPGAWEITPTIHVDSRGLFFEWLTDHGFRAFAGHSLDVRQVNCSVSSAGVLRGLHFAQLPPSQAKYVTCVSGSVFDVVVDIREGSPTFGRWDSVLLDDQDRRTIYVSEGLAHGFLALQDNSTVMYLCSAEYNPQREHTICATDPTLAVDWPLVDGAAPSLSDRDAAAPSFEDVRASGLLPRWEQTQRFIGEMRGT
Sequence of RmlC and RmlD (Mycobacterium tuberculosis, UniProt P9WH09) (P9WH09 whole entry): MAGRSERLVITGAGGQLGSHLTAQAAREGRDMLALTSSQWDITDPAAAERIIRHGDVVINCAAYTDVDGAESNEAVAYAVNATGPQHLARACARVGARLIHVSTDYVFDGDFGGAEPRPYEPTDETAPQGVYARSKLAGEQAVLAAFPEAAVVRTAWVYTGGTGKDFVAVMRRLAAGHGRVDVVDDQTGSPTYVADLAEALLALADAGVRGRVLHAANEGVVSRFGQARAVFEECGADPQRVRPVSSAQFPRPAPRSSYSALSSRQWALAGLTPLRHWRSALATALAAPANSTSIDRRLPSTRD

Turning to `NC(=O)C1=CN([C@@H]2O[C@H](COP(=O)(O)OP(=O)(O)OC[C@H]3O[C@@H](n4cnc5c(N)ncnc54)[C@H](OP(=O)(O)O)[C@@H]3O)[C@@H](O)[C@H]2O)C=CC1` [NADPH], the Km at RmlC and RmlD [1] was found to be 12 µM. The compound `COc1cccc2c1C(=O)c1c(O)c3c(c(O)c1C2=O)C[C@@](O)(C(=O)CO)C[C@@H]3O[C@H]1C[C@H](N)[C@H](O)[C@H](C)O1` [doxorubicin] returned an IC50 at 24 h in data set [2] of roughly 10 µM. `CCCn1c2ccccc2c2nnc(SCCCn3c(=O)[nH]c4ccccc43)nc21` [compound 77071]: the “fold increase of IC50 relative to 77074” value on RmlC [3] came to 10 fold. Turning to `C=CCn1c2ccccc2c2nnc(SCn3c(=O)[nH]c4ccccc43)nc21` [SID 7972845], at RmlC [3], the “fold increase of IC50 relative to 77074” value amounted to 86 fold. For the compound `CCn1c2ccccc2c2nnc(SCCCn3c(=O)[nH]c4ccccc43)nc21` [SID 7975595, 1-(3-(5-ethyl-5H-[1,2,4]triazino[5,6-b]indol-3-ylthio)propyl)-1H-benzo[d]imidazol-2(3H)-one], at RmlC [4], the affinity, expressed as Ki, was 0.1 µM. Moreover, the “affinity of inhibitor relative to TDP-KDX (Km versus Ki)” value on RmlC [4] (comparison of Km of TDP-KDX and Ki of inhibitor) is on record as “approximately 2000 fold”. Further, the mode of inhibition entry on RmlC [4] (versus substrate TDP-KDX) was “classical competitive inhibitor”. In addition, the “change of IC50 with pre-incubation time (onset of inhibition)” value on RmlC [5] is “No such decrease in IC50 was observed”. The reversibility of inhibition result at RmlC [6] was “fully reversible inhibitor”.

Regarding `Cc1cn([C@H]2C[C@H](O)[C@@H](COP(=O)(O)OP(=O)(O)O)O2)c(=O)[nH]c1=O` [TDP, reference compound], the IC50 with RmlC and RmlD [7] was found to be 340 µM. For the compound `O=c1[nH]c2ccccc2n1CCCSc1nnc2c3ccccc3n(Cc3ccccc3)c2n1` [compound 77070], at RmlC [3], the “fold increase of IC50 relative to SID 7975595 (R1 ethyl)” value was “approximately 15 fold”.
